Converted amounts (≈) assume the structure as drawn. The source made the active and inactive calls. The calls are words filed in the database; no cut-off is given here.
What was measured:
Staphylococcus aureus [1] = assay: Antibacterial activity against methicillin-resistant Staphylococcus aureus ATCC 43300 assessed as reduction bacterial growth after 16 hrs by TECAN SPARK microplate reader analysis; type: functional
Procedure, shortened: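 Broth microdilution in TSB: single colony grown overnight at 37 °C, diluted 100-fold and grown to mid-log phase. 2-fold serial compound dilutions mixed 1:1 with bacteria at 1 × 10^6 CFU/mL, incubated 16 h at 37 °C, absorbance read at 600 nm. MIC taken as lowest concentration giving complete growth inhibition.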

Escherichia coli [2] = assay: Antibacterial activity against Escherichia coli ATCC 25922 assessed as reduction bacterial growth after 16 hrs by TECAN SPARK microplate reader analysis; type: functional
Procedure, shortened: (§1)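 Single colony grown overnight in 4 mL TSB at 37 °C, diluted 100-fold and grown to mid-log phase. Compounds 2-fold serially diluted in TSB and mixed 1:1 with bacteria in TSB (1 × 10^6 CFU/mL). Incubated 16 h at 37 °C, then A600 read. MIC taken as the lowest concentration giving complete growth inhibition.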

Acinetobacter baumannii = assay: Antibacterial activity against Acinetobacter baumannii ATCC 19606 assessed as reduction bacterial growth after 16 hrs by TECAN SPARK microplate reader analysis; type: functional; procedure, shortened: as §1
Klebsiella pneumoniae = assay: Antibacterial activity against Klebsiella pneumoniae ATCC 10031 assessed as reduction bacterial growth after 16 hrs by TECAN SPARK microplate reader analysis; type: functional; procedure, shortened: as §1
[3] = Hemolytic activity in mouse red blood cells assessed as hemolysis incubated for 1 hr by TECAN SPARK microplate reader analysis; type: toxicity, cell-based, Erythrocyte; settings: red blood cells (erythrocytes)
Procedure, shortened: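 Mouse RBCs washed three times in 1× PBS by centrifugation (3500 rpm, 10 min) and made up as a 5% v/v suspension. Incubated with 2-fold serially diluted compound in PBS for 1 h at 37 °C, then centrifuged. Supernatant diluted in PBS and A540 read. % hemolysis calculated relative to 1% Triton X-100 (100%) and PBS (0%).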

Staphylococcus aureus [4] = assay: Bactericidal activity against Staphylococcus aureus ATCC 29213 assessed as reduction in colony forming units incubated for 15 to 120 mins by time-kill kinetics assay; type: functional, organism-based; settings: time 15-120 min
Procedure, shortened: (§2)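 Bacteria grown at 37 °C to mid-log phase and diluted to 1 × 10^6 CFU/mL. […] Mixtures diluted 10^2–10^4-fold and plated on TSB agar; colonies counted after 20 h at 37 °C.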

Escherichia coli [5] = assay: Bactericidal activity against Escherichia coli ATCC 25922 assessed as reduction in colony forming units at 1 to 4 times of MIC by time-kill kinetics assay; type: functional, organism-based; settings: time 15-120 min, TDE = time-dependent effect; procedure, shortened: as §2
Staphylococcus aureus [6] = assay: Bactericidal activity against Staphylococcus aureus ATCC 29213 assessed as inhibition of bacterial growth at 1 to 4 times of MIC measured within 1 hr mins by time-kill kinetics assay relative to control; type: functional; procedure, shortened: as §2
Staphylococcus aureus [7] = assay: Antibacterial activity against Staphylococcus aureus ATCC 29213 assessed as inhibition of bacterial growth by measuring fold increase in MIC compound preincubated at 40 degree C for 1 hr followed by bacterial culture addition and measured after 16 to 18 hrs by TECAN SPARK microplate reader analysis; type: functional; settings: time 16-18 hrs
Staphylococcus aureus [8] = assay: Antibacterial activity against Staphylococcus aureus ATCC 29213 assessed as inhibition of bacterial growth by measuring fold increase in MIC compound preincubated at 120 degree C for 1 hr followed by bacterial culture addition and measured after 16 to 18 hrs by TECAN SPARK microplate reader analysis; type: functional; settings: time 16-18 hrs
Staphylococcus aureus [9] = assay: Antibacterial activity against Staphylococcus aureus ATCC 29213 assessed as inhibition of bacterial growth by measuring fold increase in MIC measured after 16 to 18 hrs in presence of NaCl by TECAN SPARK microplate reader analysis; type: functional; settings: time 16-18 hrs
Procedure, shortened: (§3)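 Salt/serum stability. Exponential-phase bacteria incubated 16–18 h with compound in medium supplemented with 10 mM NaCl, 10 mM KCl, 10 mM MgCl2, 10% DMEM or 10% FBS. Stability judged from the change in MIC.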

Escherichia coli [10] = assay: Antibacterial activity against Escherichia coli ATCC 25922 assessed as inhibition of bacterial growth by measuring fold increase in MIC compound preincubated at 40 degree C for 1 hr followed by bacterial culture addition and measured after 16 to 18 hrs by TECAN SPARK microplate reader analysis; type: functional; settings: time 16-18 hrs
Escherichia coli [11] = assay: Antibacterial activity against Escherichia coli ATCC 25922 assessed as inhibition of bacterial growth by measuring fold increase in MIC measured after 16 to 18 hrs in presence of NaCl by TECAN SPARK microplate reader analysis; type: functional; settings: time 16-18 hrs; procedure, shortened: as §3
Staphylococcus aureus [12] = assay: Drug resistance, ratio of MIC for Staphylococcus aureus ATCC 29213 after 25 passages to MIC for Staphylococcus aureus ATCC 29213 after initial exposure; type: functional; settings: time 16 hrs
Procedure, shortened: (§4)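 Serial passage resistance selection: after each broth MIC determination, bacteria from the 1/2 MIC well were withdrawn and diluted to 1 × 10^6 CFU/mL for the next MIC measurement. Repeated for 25 passages; MIC after passage 25 compared with the initial MIC.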

Escherichia coli [13] = assay: Drug resistance, ratio of MIC for Escherichia coli ATCC 25922 after 25 passages to MIC for Escherichia coli ATCC 25922 after initial exposure; type: functional; procedure, shortened: as §4
Staphylococcus aureus [14] = assay: Induction of cytoplasmic membrane depolarization in Staphylococcus aureus ATCC 29213 assessed as increase in fluorescence intensity by DiSC3(5) staining based analysis; type: functional, organism-based
Procedure, shortened: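 Mid-log cells washed in 5 mM HEPES/5 mM glucose and resuspended at 10^6 CFU/mL in glucose/HEPES/100 mM KCl (1:1:1). DiSC3(5) added and fluorescence (Ex 622 / Em 670 nm) followed for 30 min at 37 °C until minimal. Compound then added and the fluorescence rise recorded.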

Escherichia coli [15] = assay: Induction of inner membrane permeabilization in Escherichia coli ATCC 25922 assessed as increase in fluorescence intensity incubated for 1 hr by propidium iodide staining based TECAN SPARK microplate reader analysis; type: functional, organism-based
Procedure, shortened: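 Overnight 37 °C cultures resuspended in PBS and diluted to OD600 0.1. Propidium iodide added (5 µM final) for 30 min. Treated with a range of compound concentrations for 1 h in the dark; fluorescence read at Ex 535 / Em 615 nm.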

Staphylococcus aureus [16] = assay: Induction of morphological changes in Staphylococcus aureus ATCC 29213 assessed as cell shrinkage at 8 time of MIC for 6 hrs by scanning electron microscopy; type: functional, organism-based
Procedure, shortened: (§5)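 Mid-log cells exposed to compound for 6 h at 37 °C alongside untreated controls. Cells pelleted (3000 rpm, 15 min), washed four times in PBS, and fixed with 2.5% glutaraldehyde. Dehydrated through graded ethanol, critical-point dried and gold-coated, then imaged by SEM.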

Staphylococcus aureus [17] = assay: Induction of morphological changes in Staphylococcus aureus ATCC 29213 assessed as cell collapse at 8 time of MIC for 6 hrs by scanning electron microscopy; type: functional, organism-based; procedure, shortened: as §5
Escherichia coli [18] = assay: Induction of morphological changes in Escherichia coli ATCC 25922 assessed as cell wrinkled at 8 time of MIC for 6 hrs by scanning electron microscopy; type: functional, organism-based; procedure, shortened: as §5
Staphylococcus aureus [19] = assay: Induction of membrane disruption in Staphylococcus aureus ATCC 29213 assessed as increase in red fluorescence at 8 times of MIC for 6 hrs by Hoechst 33342 and propidium iodide staining based confocal microscopic analysis; type: functional, organism-based

CCCCCCN1C(=O)[C@H](CCCCNC(=N)N)N(Cc2ccc(-c3ccc(CN4C(=O)N(CCCCCC)C(=O)[C@@H]4CCCCNC(=N)N)cc3)cc2)C1=O
MIC (Staphylococcus aureus [1]): 7.81 µg/mL (≈ 10.1 µM)
MIC (Escherichia coli [2]): 3.91 µg/mL (≈ 5.06 µM)
MIC (Acinetobacter baumannii): 15.6 µg/mL (≈ 20.2 µM)
MIC (Klebsiella pneumoniae): 7.81 µg/mL (≈ 10.1 µM)
HC50 at 1 h [3]: 61 µg/mL
Activity (Staphylococcus aureus [4]): Dose-Dependent Effect
Activity (Escherichia coli [5]): Tde
inhibition (INH) (Staphylococcus aureus [6]): 100%
fold change (FC) (Staphylococcus aureus [7]): 1
fold change (FC) (Staphylococcus aureus [8]): 1
fold change (FC) (Staphylococcus aureus [9]): 1
fold change (FC) (Escherichia coli [10]): 1
fold change (FC) (Escherichia coli [11]): 1
Ratio (Staphylococcus aureus [12]): <=4
Ratio (Escherichia coli [13]): <=4
Activity (Staphylococcus aureus [14]): Dose-Dependent Effect
Activity (Escherichia coli [15]): Dose-Dependent Effect
Activity (Staphylococcus aureus [16]): Active
Activity (Staphylococcus aureus [17]): Active
Activity (Escherichia coli [18]): Active
Activity (Staphylococcus aureus [19]): Active

Source: ChEMBL document CHEMBL5576109, “Hydantoin derivative dimers as broad-spectrum antimicrobial agents against ESKAPE pathogens with enhanced killing rate and stability” (RSC Med Chem, 2024)
